Data set [1] is described as follows: Neuroprotective activity in human SH-SY5Y cells assessed as reduction of H2O2-induced apoptosis at 5 mM after 24 hrs by MTT assay relative to N-acetyl-cysteine. The class given is functional, cell-based. Also on record: scale not given: the % may be the effect or the level left. For orientation: Tetrazolium dyes change colour on reduction, which living cells bring about.

Data set [2] in a line: Neuroprotective activity in human SH-SY5Y cells assessed as reduction of H2O2-induced apoptosis at 25 uM after 24 hrs by MTT assay relative to control. The data set is classed as functional, cell-based. Also on record: scale not given: the % may be the effect or the level left.
A short description of data set [3]: Neuroprotective activity in human SH-SY5Y cells assessed as reduction of H2O2-induced apoptosis at 5 uM after 24 hrs by MTT assay relative to control. The data set is classed as functional, cell-based. Also on record: scale not given: the % may be the effect or the level left.
Data set [4] in a line: Cytotoxicity against human SH-SY5Y cells at 5 to 100 uM by MTT assay. The class given is cell-based.
The nature of data set [5]: Neuroprotective activity in human SH-SY5Y cells assessed as reduction of H2O2-induced apoptosis at 50 uM after 24 hrs by MTT assay relative to control. Details: scale not given: the % may be the effect or the level left. The class given is functional, cell-based.
Data set [6] can be described thus: Neuroprotective activity in H2O2-stimulated human SH-SY5Y cells assessed as upregulation of Bax expression at 5 mM incubated for 4 hrs prior to H2O2 challenge measured after 12 hrs by Western blotting analysis. The data set is classed as functional, cell-based. Particulars: in the assay text read “downregulation of Bax expression” for “upregulation of Bax expression”. In short, it runs like this: (§1)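 SH-SY5Y cells pretreated 4 h with test agent (5, 25, 50 µM) or NAC (5 mM), then exposed to 100 µM H2O2 for 12 h. Bcl-2 and Bax quantified by Western blot densitometry against GAPDH. Mean ± SEM of at least three independent experiments, each in duplicate.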
(Immunoblotting shows a protein as a band on a membrane.)

The nature of data set [7]: Neuroprotective activity in H2O2-stimulated human SH-SY5Y cells assessed as downregulation of Bcl2 expression at 5 mM incubated for 4 hrs prior to H2O2 challenge measured after 12 hrs by Western blotting analysis. The class given is functional, cell-based. To be noted: in the assay text read “upregulation of Bcl2 expression” for “downregulation of Bcl2 expression”. The procedure, abridged:
as §1

Data set [8] in a line: Neuroprotective activity in H2O2-stimulated human SH-SY5Y cells assessed as downregulation of Bcl2 expression incubated for 4 hrs prior to H2O2 challenge measured after 12 hrs by Western blotting analysis. Particulars: in the assay text read “upregulation of Bcl2 expression” for “downregulation of Bcl2 expression”. The class given is functional, cell-based. The procedure, abridged:
as §1

The nature of data set [9]: Neuroprotective activity in H2O2-stimulated human SH-SY5Y cells assessed as upregulation of Bax expression incubated for 4 hrs prior to H2O2 challenge measured after 12 hrs by Western blotting analysis. The class given is functional, cell-based. Particulars: in the assay text read “downregulation of Bax expression” for “upregulation of Bax expression”. In short, it runs like this:
as §1

Data set [10] addresses MAP kinase p38 (Homo sapiens) (UniProt O15264+Q15759+Q16539+P53778). As to the kind of experiment: Inhibition of H2O2-induced p38 phosphorylation in human SH-SY5Y cells at 50 uM incubated for 4 hrs prior to H2O2 induction measured after 12 hrs by Western blotting analysis. The class given is cell-based. The procedure, abridged:
(§2)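 SH-SY5Y cells pretreated 4 h with 50 µM test agent, then stimulated with 100 µM H2O2 for the indicated periods before harvest. Phosphorylated Akt, JNK, ERK and p38 detected by Western blot, normalised to the corresponding total protein as loading control.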

Data set [11] deals with SH-SY5Y. The data set is described as follows: Inhibition of H2O2-induced ERK phosphorylation in human SH-SY5Y cells at 50 uM incubated for 4 hrs prior to H2O2 induction measured after 12 hrs by Western blotting analysis. The class given is cell-based. In short, it runs like this: as §2
The test system of data set [12] is SH-SY5Y. As to the kind of experiment: Inhibition of H2O2-induced AKT phosphorylation in human SH-SY5Y cells at 50 uM incubated for 4 hrs prior to H2O2 induction measured after 12 hrs by Western blotting analysis. The data set is classed as cell-based. In short, it runs like this: as §2
The target of data set [13] is c-Jun N-terminal kinase, JNK (Homo sapiens) (UniProt P45983+P53779+P45984). The data set is described as follows: Inhibition of H2O2-induced JNK phosphorylation in human SH-SY5Y cells at 50 uM incubated for 4 hrs prior to H2O2 induction measured after 12 hrs by Western blotting analysis. The class given is cell-based. The procedure, abridged:
as §2

Active and inactive are the calls of the source. No cut-off for these calls is given here.

For the compound `N=C(NCCS)NC1CCC(O)CC1` (configuration not stated), the Activity in [1] is 82.4%; in [2] it was 38.6%; in [3] it was 31.6%; in data set [4] it was “Non-toxic”; in [5] it was 30.4%.
For the compound `COc1ccc(C(=O)OCCCCNC(=N)NCCS)cc1`, the Activity in [1] was 82.4%; in data set [2] it was 37.5%; in data set [3] it was 42.4%; in [4], “Non-toxic”; in [5], 48.6%.
Take `COc1cc(C(=O)OCCCCNC(=N)NCCS)cc(OC)c1OC`: the Activity was 82.4% in data set [1]; 49.4% in data set [2]; 32.5% in data set [3]; “Non-toxic” in [4]; 49.1% in data set [5].
The corresponding values for `COc1cc(C(=O)OC2CCC(NC(=N)NCCS)CC2)cc(OC)c1O` (configuration not stated) are 88.8%, 67.2%, 76.4%, “Non-toxic” and 65.9%.
On to `N=C(NCCN)NCCS`, for which the Activity in [1] is 76.4%; in data set [2], 75.4%; in data set [3], 66.3%; in data set [4], “Non-toxic”; in data set [5] it was 79.2%.
`CC(O)CNC(=N)NCCS` (configuration not stated): the Activity in data set [1] was 88.8%; in data set [2], 67.3%; in data set [3] it was 77.1%; in data set [4], “Non-toxic”; in data set [5], 65.5%.
As for `N=C(NCCO)NCCS`, the Activity in [1] was 76.4%; in [2], 59.6%; in data set [3] it was 56.4%; in [4] it was “Non-toxic”; in data set [5] it was 65.1%.
On to `COc1cc(OC)cc(C(=O)OCCCCNC(=N)NCCS)c1`, for which the Activity is 88.8% in [1]; 63.5% in [2]; 62.1% in [3]; “Non-toxic” in [4]; 66.1% in [5].
For the compound `COc1cc(C(=O)OCCCCCNC(=N)NCCS)cc(OC)c1O`, the Activity in [1] was 76.4%; in data set [2], 59.9%; in data set [3], 53.9%; in data set [4] it was “Non-toxic”; in data set [5] it was 65.9%.
For `COc1cc(C(=O)OCCCCNC(=N)N)cc(OC)c1O`, the Activity in data set [1] amounted to 82.4%; in [2], 38.5%; in data set [3], 76.7%; in data set [5], 46%.
On to `N=C(NCCS)NCCCCCO`, for which the Activity in [1] is 76.4%; in data set [2] it was 80.6%; in [3], 60%; in data set [4] it was “Non-toxic”; in [5], 82.8%.
Take `N=C(NCCS)NCCCCO`: the Activity was 82.4% in data set [1]; 63.5% in [2]; 68% in data set [3]; “Non-toxic” in data set [4]; 70.2% in data set [5].
For `N=C(NCCS)NCCCO`, the Activity in [1] was 76.4%; in data set [2], 81%; in data set [3], 67.2%; in [4], “Non-toxic”; in [5] it was 82.1%.
Consider `CC(=O)N[C@@H](CS)C(=O)O`, for which the result in [6] and in data set [7] was Active.
With `COc1cc(C(=O)OCCCCCCNC(=N)NCCS)cc(OC)c1O`, the Activity is 88.8% in data set [1]; 80.6% in data set [2]; 78.5% in [3]; “Non-toxic” in data set [4]; 73.8% in data set [5].
The corresponding values for `COc1cc(C(=O)OCCCNC(=N)NCCS)cc(OC)c1O` are 76.4%, 83.3%, 78.8%, “Non-toxic” and 93.3%.
In the case of `N=C(NCCS)NCCCCCCO`, the Activity in [1] is 82.4%; in data set [2], 55.5%; in data set [3], 72.4%; in data set [4] it was “Non-toxic”; in data set [5], 52.9%.
With `CC(CO)NC(=N)NCCS` (configuration not stated), the Activity was 88.8% in data set [1]; 67.2% in data set [2]; 59.9% in [3]; “Non-toxic” in [4]; 80% in data set [5].
For the compound `N=C(NCCS)NCCCN`, the Activity entry in [8] was “Dose-dependent effect”; in data set [9], “Dose-dependent effect”; in data set [1] it was 82.4%; in data set [2], 84.3%; in [3], 77.3%; in data set [4], “Non-toxic”. In data set [5], the Activity stood at 96.5%. In addition, the inhibition result (in [10]; with SH-SY5Y [11]) was “inactive” in each case. Also, the inhibition entry (with SH-SY5Y [12]; in [13]) was “Active” in each case.
As to `COc1cc(C(=O)OCCCCNC(=N)NCCS)cc(OC)c1O`, the Activity is 88.8% in [1]; 66.4% in data set [2]; 60.7% in [3]; “Non-toxic” in data set [4]; 60.4% in [5].
`CCC(O)CNC(=N)NCCS` (configuration not stated): the Activity in data set [1] is 88.8%; in data set [2], 77.1%; in data set [3], 75.8%; in data set [4], “Non-toxic”; in data set [5], 71.1%.

The values above are taken from ChEMBL document CHEMBL2331394, “Neuroprotective effects of mercaptoethylleonurine and mercaptoethylguanidine analogs on hydrogen peroxide-induced apoptosis in human neuronal SH-SY5Y cells” (Bioorg Med Chem Lett, 2013).
